Laboratory results published in ChEMBL document CHEMBL5338764, “Prodrug Strategies for the Development of β-l-5-((E)-2-Bromovinyl)-1-((2S,4S)-2-(hydroxymethyl)-1,3-(dioxolane-4-yl))uracil (l-BHDU) against Varicella Zoster Virus (VZV)” (J Med Chem, 2023).

What was measured:
Human alphaherpesvirus 3 [1] = experiment: Antiviral activity against VZV infected HFF cells assessed as reduction in viral replication; format: functional, organism-based; settings: Human alphaherpesvirus 3, HFF
HFF = experiment: Cytotoxicity against HFF cells assessed as cell growth inhibition upto 200 uM; format: toxicity, cell-based; settings: human
[2] = Selectivity index, ratio of CC50 for HFF cells to EC50 for VZV infected HFF cells; format: toxicity; settings: human, read-out: Selectivity Index
[3] = Selectivity index, ratio of CC50 for human ARPE-19 cells to EC50 for VZV infected human ARPE-19 cells; format: toxicity; settings: VZV infected ARPE-19 cells, read-out: Selectivity Index
[4] = Drug concentration in BALB/c mouse plasma at 11.4 mg/kg, po via gavage measured after 20 mins by LC-MS/MS analysis; format: ADME, organism-based
Summary of the method: (§1)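 BALB/c mice of both sexes (N = 15 per sex per group) received a single oral gavage dose: 11.4 mg/kg L-BHDU or an equimolar 22.5 mg/kg of the POM prodrug, in Cremophor–DMSO–saline (1:1:8). Three mice per group were bled by cardiac puncture under isoflurane at 20, 40, 60 and 120 min into heparin. Plasma (AZT internal standard, 20 ng/mL) was methanol-precipitated and L-BHDU quantified by LC-MS/MS (negative ESI).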

[5] = Drug concentration in BALB/c mouse plasma at 11.4 mg/kg, po via gavage measured after 40 mins by LC-MS/MS analysis; format: ADME, organism-based; summary of the method: as §1
[6] = Drug concentration in BALB/c mouse plasma at 11.4 mg/kg, po via gavage measured after 60 mins by LC-MS/MS analysis; format: ADME, organism-based; summary of the method: as §1
Human alphaherpesvirus 3 [7] = experiment: Antiviral activity against VZV expressing ORF57-TS mutant infected human ARPE-19 cells assessed as reduction in viral replication treated for 72 hrs by bioluminescence imaging analysis; format: functional, organism-based; settings: Human alphaherpesvirus 3, ARPE-19, 72 h
[8] = Stability of compound in gastric juice; format: ADME; settings: simulated gi fluid
[9] = Stability of compound in intestinal juice; format: ADME; settings: simulated gi fluid
[10] = Prodrug conversion in mouse liver homogenate assessed as concentration of L-BHDU formation at 0.3 ug/ml measured immediately by LC-MS/MS analysis; format: ADME, tissue-based; settings: dose 0.3 µg/ml
Summary of the method: (§2)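 Liver homogenate from untreated BALB/c mice was spiked with prodrug at 0.3 μg/mL, with azidothymidine internal standard at 20 ng/mL final, and incubated at 37 °C. Reactions were stopped with 2 volumes of methanol at 0, 2, 4, 10, 30 and 60 min. Supernatants were dried and reconstituted in 50% methanol. Prodrug, L-BHDU and L-BHDU-MP were quantified by LC-MS/MS against calibration curves.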

[11] = Prodrug conversion in mouse liver homogenate assessed as concentration of L-BHDU formation at 0.3 ug/ml measured after 2 mins by LC-MS/MS analysis; format: ADME, tissue-based; settings: dose 0.3 µg/ml; summary of the method: as §2
[12] = Prodrug conversion in mouse liver homogenate assessed as concentration of L-BHDU formation at 0.3 ug/ml measured after 4 mins by LC-MS/MS analysis; format: ADME, tissue-based; settings: dose 0.3 µg/ml; summary of the method: as §2
[13] = Prodrug conversion in mouse liver homogenate assessed as concentration of L-BHDU formation at 0.3 ug/ml measured after 10 mins by LC-MS/MS analysis; format: ADME, tissue-based; settings: dose 0.3 µg/ml; summary of the method: as §2
[14] = Prodrug conversion in mouse liver homogenate assessed as concentration of L-BHDU formation at 0.3 ug/ml measured after 30 mins by LC-MS/MS analysis; format: ADME, tissue-based; settings: 0.5 h, dose 0.3 µg/ml; summary of the method: as §2
[15] = Prodrug conversion in mouse liver homogenate assessed as concentration of L-BHDU formation at 0.3 ug/ml measured after 60 mins by LC-MS/MS analysis; format: ADME, tissue-based; settings: in vitro, 1 h; summary of the method: as §2
[16] = Stability in mouse liver homogenate assessed as compound remaining at 0.3 ug/ml measured immediately by LC-MS/MS analysis; format: ADME, tissue-based; settings: tissue homogenate, dose 0.3 µg/ml; summary of the method: as §2
[17] = Stability in mouse liver homogenate assessed as compound remaining at 0.3 ug/ml measured after 2 mins by LC-MS/MS analysis; format: ADME, tissue-based; settings: tissue homogenate, dose 0.3 µg/ml; summary of the method: as §2
[18] = Stability in mouse liver homogenate assessed as compound remaining at 0.3 ug/ml measured after 4 mins by LC-MS/MS analysis; format: ADME, tissue-based; settings: tissue homogenate, dose 0.3 µg/ml; summary of the method: as §2
[19] = Stability in mouse liver homogenate assessed as compound remaining at 0.3 ug/ml measured after 10 mins by LC-MS/MS analysis; format: ADME, tissue-based; settings: tissue homogenate, dose 0.3 µg/ml; summary of the method: as §2
[20] = Stability in mouse liver homogenate assessed as compound remaining at 0.3 ug/ml measured after 30 mins by LC-MS/MS analysis; format: ADME, tissue-based; settings: tissue homogenate, 0.5 h, dose 0.3 µg/ml; summary of the method: as §2
[21] = Prodrug conversion in BALB/c mouse assessed as concentration of L-BHDU formation at 22.5 mg/kg, po via gavage measured immediately by LC-MS/MS analysis; format: ADME, organism-based; settings: in vivo
[22] = Prodrug conversion in BALB/c mouse assessed as concentration of L-BHDU formation at 22.5 mg/kg, po via gavage measured after 20 mins by LC-MS/MS analysis; format: ADME, organism-based; settings: in vivo; summary of the method: as §1
[23] = Prodrug conversion in BALB/c mouse assessed as concentration of L-BHDU formation at 22.5 mg/kg, po via gavage measured after 40 mins by LC-MS/MS analysis; format: ADME, organism-based; settings: in vivo; summary of the method: as §1
[24] = Prodrug conversion in BALB/c mouse assessed as concentration of L-BHDU formation at 22.5 mg/kg, po via gavage measured after 60 mins by LC-MS/MS analysis; format: ADME, organism-based; settings: in vivo, 1 h; summary of the method: as §1
[25] = Prodrug conversion in BALB/c mouse assessed as concentration of L-BHDU formation at 22.5 mg/kg, po via gavage measured after 120 mins by LC-MS/MS analysis; format: ADME, organism-based; settings: in vivo, 2 h; summary of the method: as §1
[26] = Prodrug conversion in BALB/c mouse assessed as AUC of L-BHDU at 22.5 mg/kg, po via gavage measured upto 120 mins by LC-MS/MS analysis; format: ADME, organism-based; parameters: time < 120 min, dose 22.5 mg/kg, route po; settings: in vivo, 2 h; summary of the method: as §1
[27] = Prodrug conversion in BALB/c mouse assessed as Tmax of L-BHDU at 22.5 mg/kg, po via gavage measured upto 120 mins by LC-MS/MS analysis; format: ADME, organism-based; settings: in vivo, 2 h; summary of the method: as §1
[28] = Prodrug conversion in BALB/c mouse assessed as Cmax of L-BHDU at 22.5 mg/kg, po via gavage measured upto 120 mins by LC-MS/MS analysis; format: ADME, organism-based; parameters: dose 22.5 mg/kg, time < 120 min, route po; settings: in vivo, 2 h; summary of the method: as §1

SMILES: O=c1[nH]c(=O)n([C@@H]2CO[C@H](CO)O2)cc1/C=C/Br
- EC50 (Human alphaherpesvirus 3 [1]): 250 nM
- Activity (HFF): Non-Toxic
- selectivity ratio [2]: > 909
- selectivity ratio [3]: > 3880
- concentration at 20 min [4]: 5620 ng/mL
- concentration at 40 min [5]: 4500 ng/mL
- concentration at 1 h [6]: 6180 ng/mL

SMILES: N[C@H](Cc1ccccc1)C(=O)OC[C@H]1OC[C@@H](n2cc(/C=C/Br)c(=O)[nH]c2=O)O1
- selectivity ratio [3]: > 3480

SMILES: CC(C)C[C@H](N)C(=O)OC[C@H]1OC[C@@H](n2cc(/C=C/Br)c(=O)[nH]c2=O)O1
- selectivity ratio [3]: > 2420

SMILES: NCC(=O)OC[C@H]1OC[C@@H](n2cc(/C=C/Br)c(=O)[nH]c2=O)O1
- selectivity ratio [3]: > 2130

SMILES: CC[C@H](C)[C@H](N)C(=O)OC[C@H]1OC[C@@H](n2cc(/C=C/Br)c(=O)[nH]c2=O)O1
- selectivity ratio [3]: > 1520

SMILES: C[C@@H](N)C(=O)OC[C@H]1OC[C@@H](n2cc(/C=C/Br)c(=O)[nH]c2=O)O1
- selectivity ratio [3]: > 2960

SMILES: NC(=O)CC[C@H](N)C(=O)OC[C@H]1OC[C@@H](n2cc(/C=C/Br)c(=O)[nH]c2=O)O1
- selectivity ratio [3]: > 794

SMILES: CC(C)(C)C(=O)OCOP(=O)(OCOC(=O)C(C)(C)C)OC[C@H]1OC[C@@H](n2cc(/C=C/Br)c(=O)[nH]c2=O)O1
- EC50 (Human alphaherpesvirus 3 [7]): 1 nM
- selectivity ratio [3]: > 2810
- Stability [8]: Stable
- Stability [9]: Stable
- Drug metabolism [10]: 0.016 µg/mL
- Drug metabolism [11]: 0.055 µg/mL
- Drug metabolism [12]: 0.142 µg/mL
- Drug metabolism [13]: 0.359 µg/mL
- Drug metabolism [14]: 1.385 µg/mL
- Drug metabolism [15]: 1.961 µg/mL
- Stability [16]: 0.599 µg/mL
- Stability [17]: 3.094 µg/mL
- Stability [18]: 4.569 µg/mL
- Stability [19]: 4.488 µg/mL
- Stability [20]: 3.777 µg/mL
- Drug metabolism [21]: 0 µg/mL
- Drug metabolism [22]: 8.69 µg/mL
- Drug metabolism [23]: 14.044 µg/mL
- Drug metabolism [24]: 13.543 µg/mL
- Drug metabolism [25]: 10.608 µg/mL
- AUC [26]: 1680 µg·min/mL
- Tmax [27]: 40 min
- Cmax [28]: 10600 ng/mL
